# Bioassay records as filed in PubChem BioAssay.
# STAT3 inh: STAT3 signaling inhibition. AID 862. U3A cells, IL-6 STAT3-luciferase reporter, luminescence; host cell line lacks STAT1. inhibition, % at 5.5 µM. 190,000 compounds, 0.89% hits;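 active = inhibition above the mean inhibition across all screened compounds plus 3 SD, cut at about 44% in these data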;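 also: 0% = DMSO only wells and 100% = 100 µM nifuroxazide control wells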
# STAT1 inh: inhibitors of IFN-gamma induced STAT1 signaling. inhibition, % at 5.5 µM. NIH 3T3 STAT1-luciferase reporter, luminescence. AID 920. 200,000 compounds, 0.35% hits;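 active = inhibition above a set limit, the mean inhibition across all tested compounds plus 3 SD, cut at about 34% in these data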;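 also: 0% = IFN-gamma with DMSO and 100% = IFN-gamma with 300 µM nifuroxazide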
# NF-kB neuron act: raises NF-kB expression in human neuronal cells | NF-kB reporter expression; stronger effect = higher value | fold change at 12.5 µM | 190,000 compounds, 1.6% hits | AID 1239; in the data active = fold change above about 3.3
# APP 5'UTR act: APP 5'UTR luciferase reporter activation | SH-SY5Y APP 5'UTR luciferase reporter, luminescence; zero percent = DMSO vehicle wells | activation, % at 2 µM | 190,000 compounds, 1% hits;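 active = activation above a set limit, based on mean plus 3 SD of controls, cut at about 140% in these data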
# STAT1 activator: STAT1 signaling activation | 200,000 compounds, 2.6% hits | NIH 3T3 STAT1-luciferase reporter, IFN-gamma, luminescence; 100% = IFN-gamma alone, no compound | AID 932 | activation (% of control), % at 5.5 µM;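 active = activation above the screen-wide mean activation plus 3 SD, cut at about 130% in these data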;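 also: raw ratio to IFN-gamma control signal so 100% means no change and 0% no light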
# STAT3 activator: STAT3 signaling activation | U3A cells, IL-6 STAT3-luciferase reporter, luminescence; 100% = signal with IL-6 EC80 alone | activation (% of control), % at 5.6 µM | 190,000 compounds, 0.91% hits;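 active = activation above the screen-wide mean of compound activation plus 3 SD, cut at about 130% in these data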;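 also: 0% = background luminescence of wells with medium and substrate only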
#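 System – human U3A cells carrying STAT3-luciferase construct · Probe or stimulus – Interleukin-6, 33 ng/mL · Schedule – compound 1 h, then IL-6 6 h at 37 °C · Signal – luminescence from STAT3-driven luciferase reporter · Evaluation – percent of IL-6-only median luminescence · Benchmarks – IL-6-only high control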
# The depositor's hits bear a star; . = no result shown. A selection: hits, their analogues and other compounds. The true share with any hit is near 4.9%.
SMILES,STAT3 inh,STAT1 inh,NF-kB neuron act,APP 5'UTR act,STAT1 activator,STAT3 activator
O=C(NCCO)C1COc2ccccc2O1 (configuration not stated),12.0,-2.9,.,7.7,100.9,93.9
O=C(NCc1ccc(-c2nc3ccccc3s2)cc1)c1cc2ccccc2o1,27.1,-2.8,1.18,30.6,102.6,73.9
c1ccc(OCCn2cnc3ccccc32)cc1,11.8,-6.6,1.27,11.1,106.1,92.5
Nc1ccc(OCc2ccco2)cc1,14.0,-7.8,1.29,18.2,106.4,97.6
Cc1ccc(NC(=O)/C=C/c2ccc3c(c2)OCO3)nc1,-1.5,-24.4,0.97,152.3*,121.4,101.4
Cc1cc2ccccc2n2c(SCC(=O)NCC3CCCO3)nnc12 (configuration not stated),7.5,-11.8,0.92,-10.8,108.7,99.0
Cc1ccccc1NCc1ccccc1O,22.6,12.4,1.04,-14.5,88.7,85.7
CCC(C)c1ccc(NC(=S)NCc2ccccc2OC)cc1 (configuration not stated),6.6,-1.3,1.3,19.4,99.9,98.9
Cc1ccc(-c2cc3nc(C)cc(C)n3n2)cc1,-51.1,-37.2,5.12*,171.1*,134.5*,151.6*
O=C(OCC(=O)c1ccc[nH]1)c1ccccc1,-3.3,-42.1,1.66,1.8,137.9*,103.8
CC(=O)c1c(OC(=O)c2ccccc2Br)ccc2c(C)cc(=O)oc12,9.8,4.4,0.88,-11.4,96.0,98.7
N#CC1=C(N)OC2=C(CCc3ccccc32)C1c1ccccc1 (configuration not stated),-10.5,-5.0,4.7*,-96.2,104.4,112.7
Cc1ccc(Nc2nc3ccccc3[nH]2)nc1,-4.9,-27.2,5.38*,100.3,125.1,106.5
COc1cccc(COc2ncnc3sccc23)c1,0.3,2.5,1.11,-2.6,97.5,104.9
CC1CCCCN1S(=O)(=O)c1ccc(C(=O)Nc2sccc2C(N)=O)cc1 (configuration not stated),-12.7,-31.5,1.27,77.7,128.6*,118.4
CCCCn1c(CN(C)Cc2ccccc2)nc2c1c(=O)n(C)c(=O)n2C,32.4,22.9,0.77,6.8,79.0,76.5
CC(=O)Nc1ccc(-c2nc3c(C)cccc3[nH]2)cc1,-19.0,-31.9,3.82*,169.4*,129.5*,118.2
CCOC(=O)COc1ccc(S(=O)(=O)NCc2ccco2)cc1,-0.3,-10.4,0.97,3.9,109.6,103.7
O=C(Nc1sc2c(c1C(=O)O)CCCCC2)c1cccs1,2.2,-21.1,1.92,174.0*,116.4,102.2
Cc1c(NC(=O)c2ccco2)cccc1C(=O)NN1C(=O)c2ccccc2C1=O,-5.1,-1.5,1.23,-1.0,98.4,108.4
COc1ccc(-n2nc([N+](=O)[O-])c(=NCc3ccco3)n2O)cc1,2.6,-48.5,2.23,72.6,143.2*,99.5
COc1ccc(C(=O)c2ccc(Cl)c([N+](=O)[O-])c2)cc1,-1.2,4.2,3.65*,-95.0,96.2,103.1
Cc1cccc(-n2ncc3c(NCc4ccco4)ncnc32)c1,-7.2,-31.2,2.65,49.2,129.9*,111.9
CC(C)N(Cc1cc2ccccc2[nH]c1=O)C(=O)c1ccco1,-5.6,-7.9,0.93,-15.3,105.3,107.9
O=C(NC1CCCCC1)C(c1ccc2ncccc2c1)N(Cc1ccc2c(c1)OCO2)C(=O)c1cccs1 (configuration not stated),0.3,35.5*,0.86,-13.6,68.0,104.6
SMILES,STAT3 inh,STAT1 inh,NF-kB neuron act,APP 5'UTR act,STAT1 activator,STAT3 activator
C/C(=N\NC(=O)C1=NNC(=O)C1C)c1cccs1 (configuration not stated),-1.9,-16.3,1.71,16.6,113.9,104.5
CC(CC(C)C(=O)Nc1ccccc1C(C)(C)C)C(=O)O (configuration not stated),6.4,4.6,1.5,4.2,95.8,97.8
CC(=O)Nc1cc(C(=O)OCC(=O)c2ccccc2)ccc1C,4.6,-41.4,1.19,50.0,136.4*,98.5
C/C(CC(=O)Nc1ccc(F)cc1)=N\NC(=O)c1ccccn1,7.9,-28.4,1.27,91.2,126.1,99.7
COC(=O)/C(=C/c1c[nH]c2ccccc12)[N+](=O)[O-],-31.9,16.0,1.29,13.9,85.6,134.3*
S=C(Nc1ccc2nc(-c3ccccn3)c(-c3ccccn3)nc2c1)N1CCCCC1,0.9,2.3,0.95,-5.5,96.8,100.5
Cc1ccc(C)c(NS(=O)(=O)c2ccc3[nH]c(=O)oc3c2)c1,2.3,4.0,1.18,9.2,95.5,104.5
